# Compound activity (PubChem)
# IDH1 mut inh = blocks human IDH1 R132H reductase activity | diaphorase/resazurin fluorescence, 60 min | inhibition, % at 10 µM | actives 0.18% (n = 70,000) | AID 624101; in the data active = inhibition above about 34%; inconclusive = no clear call, values can overlap the other calls; inactive = below about 11%
# Target sequence (O75874 whole entry R132H): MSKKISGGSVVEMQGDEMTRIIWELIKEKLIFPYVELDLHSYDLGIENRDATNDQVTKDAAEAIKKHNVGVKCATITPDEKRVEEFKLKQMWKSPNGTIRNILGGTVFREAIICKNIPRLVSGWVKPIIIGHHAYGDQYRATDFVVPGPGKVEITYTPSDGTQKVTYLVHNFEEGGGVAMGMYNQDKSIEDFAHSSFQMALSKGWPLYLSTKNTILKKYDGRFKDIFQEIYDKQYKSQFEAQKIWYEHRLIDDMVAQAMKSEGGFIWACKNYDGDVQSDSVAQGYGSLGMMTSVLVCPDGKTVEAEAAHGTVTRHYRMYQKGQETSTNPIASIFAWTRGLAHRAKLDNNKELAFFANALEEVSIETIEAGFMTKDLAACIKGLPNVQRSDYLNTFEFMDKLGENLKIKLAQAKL
# T cruzi growth-1 = blocks T. cruzi growth in NIH3T3 culture; T. cruzi beta-gal in NIH3T3, GalScreen luminescence, 90 h; AID 624255; actives 5.9% (n = 77,000); inhibition, % at 8.34 µM;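 active = mean inhibition above about 93%, with at least 55% of replicates each passing it, limit read from the data, passing the limit was not always enough; inconclusive = only one of those two conditions holds; inactive = neither condition holds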
# GASC1 inh = blocks human GASC-1 (KDM4C) demethylase activity; GST-KDM4C 2-372, H3K9me3 peptide, LANCE TR-FRET; actives 0.15% (n = 96,000); inhibition, % at 12.5 µM; AID 720574; Q9H3R0;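 active = mean replicate inhibition above about 25%, with at least 55% of replicates also reaching it, limit read from the data, passing the limit was not always enough; inconclusive = only one of those two conditions met; inactive = neither condition met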
#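 System: N-terminal GST-fused human GASC-1 (KDM4C) fragment, residues 2-372 / Amount: 10 nM GST-KDM4C in enzyme reaction / Also added: H3K9me3 peptide with Fe(II)/2OG / Times: 30 min demethylation and 1 h detection at room temperature / Signal: LANCE TR-FRET / Read-out basis: Fall in 671/618 emission ratio as inhibition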
# Pf Dd2 inh = P. falciparum Dd2 growth inhibition | SYBR Green, 72 h; hits give low values | activity change, % at 10 µM | actives 2.3% (n = 94,000) | AID 1159554; in the data active = activity change below about -80%; inconclusive = no clear call, values can overlap the other calls
# T cruzi growth-2 = Trypanosoma cruzi proliferation inhibition | actives 72% (n = 5,600) | shares compounds with T cruzi growth-1 | inhibition, % at 8.35 µM | T. cruzi beta-gal in NIH3T3, GalScreen luminescence, 90 h;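 active = mean replicate inhibition above about 95% and at least 55% of replicates individually reaching it, limit read from the data; inconclusive = only one of the two criteria is met; inactive = neither criterion is met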
# T cruzi growth-3 = inhibitors of T. cruzi proliferation | shares compounds with T cruzi growth-1 | T. cruzi beta-gal in NIH3T3, GalScreen luminescence, 90 h | inhibition, % at 2.09 µM | actives 21% (n = 5,600) | AID 651740;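 active = mean inhibition above about 95%, with at least 55% of replicates also reaching it, limit read from the data; inconclusive = meets just one of the two conditions; inactive = meets neither condition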
# NIH3T3 tox = cytotoxicity in mouse NIH/3T3 fibroblasts. NIH/3T3 viability, CellTiter-Glo ATP luminescence, 90 h. actives 14% (n = 5,600). shares compounds with T cruzi growth-1. cytotoxicity (signal decrease), % at 8.35 µM;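 active = mean signal decrease across replicates above about 35% based on untreated-well scatter, with enough replicates individually passing, limit read from the data; inconclusive = no rule stated though some were filed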
# NIH3T3 tox 2 = NIH/3T3 (mouse) viability loss. inhibition, % at 24.9 µM. actives 56% (n = 5,600). NIH/3T3 viability, CellTiter-Glo ATP luminescence, 90 h. shares compounds with T cruzi growth-1;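 active = mean loss of cell viability signal at or above a set limit, and enough replicates individually reaching it; inconclusive = meets only the mean limit or only the replicate share; inactive = meets neither condition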
# A number is an active result; i = inactive; ? = inconclusive; nt = no result shown; + = active, no number. Shown are actives, neighbours in structure and some others; about 5.8% of the full set was active somewhere.
SMILES,IDH1 mut inh,T cruzi growth-1,GASC1 inh,Pf Dd2 inh,T cruzi growth-2,T cruzi growth-3,NIH3T3 tox,NIH3T3 tox 2
Cc1ccc(C(=O)N(CC(N)=O)CC(N)=O)cc1,i,nt,nt,nt,nt,nt,nt,nt
CC1(C)CC(=O)C2=C(C1)Nc1ccccc1N(C(=S)NCc1ccco1)C2c1cccnc1 (stereo not given),i,nt,nt,nt,nt,nt,nt,nt
COc1cccc(NC(=O)N(C)C[C@@H]2Oc3cc(-c4ccccc4F)ccc3S(=O)(=O)N([C@@H](C)CO)C[C@@H]2C)c1,nt,i,nt,i,nt,nt,nt,nt
Cn1c(SCC(=O)Nc2ccccc2)nnc1-c1ccccc1F,i,nt,nt,nt,nt,nt,nt,nt
C[C@H](CO)N1C[C@H](C)[C@@H](CN(C)Cc2cccc(F)c2)Oc2ncc(C#CCN(C)C)cc2C1=O,i,i,i,i,nt,nt,nt,nt
CC(=O)Nc1ccc2c(c1)C(=O)N(C)[C@@H]1CC[C@@H](CC(=O)NCC3CCCCC3)O[C@H]1CO2,nt,99.1,i,i,i,i,i,i
CCC(=O)N1CC2(C1)CN(Cc1ccc(OC)cc1)[C@H](CO)c1[nH]c3cc(OC)ccc3c12,nt,nt,i,i,nt,nt,nt,nt
CCCNC(=O)N1[C@@H]2c3ccc(-c4ccc(F)cc4)c(=O)n3C[C@@H]2[C@@H](CO)[C@@H]1C(=O)N1CCCCC1,nt,101.6,i,nt,i,i,i,i
N#C[C@H]1[C@H](c2ccc(C#CC3CCCC3)cc2)[C@H](CO)N1C(=O)Nc1ccc(F)cc1,nt,103,i,i,106,i,i,105
COc1ccc(NC(=O)Nc2ccc3c(c2)C(=O)N([C@H](C)CO)C[C@H](C)[C@@H](CN(C)S(=O)(=O)c2ccc(F)cc2)OCCCC[C@H](C)O3)cc1,i,113,i,i,110,i,i,i
Cc1ccc(S(=O)(=O)N(C)C[C@H]2Oc3ncc(C#CCC(C)C)cc3C(=O)N([C@@H](C)CO)C[C@H]2C)cc1,i,105,i,i,104,i,i,93
N=C1C(c2nc3ccccc3s2)=C(O)CN1CCCN1CCOCC1,i,nt,nt,nt,nt,nt,nt,nt
Cc1ccc(-c2ccc([C@H]3[C@H](CO)N4CCCCN(C(=O)c5ccc(F)cc5)C[C@@H]34)cc2)cc1,nt,103.2,i,i,?,i,i,106.4
Cc1nnc(SCC(=O)NCC2CCCO2)s1 (stereo not given),i,nt,nt,nt,nt,nt,nt,nt
O=C(c1ccc(F)cc1)N1CCCCN2[C@H](C1)[C@@H](c1ccc(/C=C/c3ccccc3)cc1)[C@@H]2CO,nt,99,i,i,109,i,i,32
O=C(c1ccncc1)N1CCCCN2[C@H](C1)[C@@H](c1ccc(-c3ccccc3)cc1)[C@@H]2CO,nt,i,i,i,nt,nt,nt,nt
C[C@@H]1CN([C@@H](C)CO)C(=O)c2cc(C#CC3CCCCC3)cnc2O[C@@H]1CN(C)C(=O)NC1CCCC1,i,100.1,i,i,106.6,i,i,99.6
CC=Cc1ccc2n(c1=O)C[C@H]1[C@H](CO)[C@@H](C(=O)Nc3ccc(-c4ccccc4)cc3)N(CCC)[C@@H]21 (mixture of isomers),nt,112,i,i,i,i,i,104
COc1cccc(-c2cnc3c(c2)C(=O)N([C@H](C)CO)C[C@H](C)[C@H](CN(C)Cc2cccc(C)c2)O3)c1,i,96,i,i,i,i,i,?
O=C(Nc1cccc(F)c1)N[C@@H]1CC[C@@H](CCNS(=O)(=O)c2cccc(Cl)c2)O[C@H]1CO,i,i,i,i,nt,nt,nt,nt
C[C@@H]1CN([C@H](C)CO)C(=O)c2cc(N(C)C)ccc2O[C@@H]1CN(C)Cc1ccc(C(=O)Nc2ccccc2N)cc1,nt,103.1,nt,i,i,i,73.9,93.6
Cc1ccc(NC(=O)COc2c(C)cc(Cl)cc2Cl)c([N+](=O)[O-])c1,i,nt,nt,nt,nt,nt,nt,nt
N#C[C@@H]1[C@@H](c2ccc(C#CC3CCCC3)cc2)[C@@H](CO)N1S(=O)(=O)c1ccccc1,nt,99,i,i,102,?,46,102
CC(C)CC#Cc1ccc2c(c1)O[C@H](CN(C)Cc1cncnc1)[C@@H](C)CN([C@H](C)CO)S2(=O)=O,i,103.4,i,i,i,106.4,47.4,60.6
COc1ccccc1-c1ccc2c(c1)O[C@@H](CN(C)C(=O)c1ccncc1)[C@@H](C)CN([C@H](C)CO)S2(=O)=O,i,105,i,i,i,i,i,?
SMILES,IDH1 mut inh,T cruzi growth-1,GASC1 inh,Pf Dd2 inh,T cruzi growth-2,T cruzi growth-3,NIH3T3 tox,NIH3T3 tox 2
COc1ccccc1C#Cc1ccc([C@@H]2[C@@H](CO)N3CCCCN(C(=O)C4CCCC4)C[C@@H]23)cc1,nt,116.5,nt,i,102.3,98.3,i,104.6
CN(C)CC#Cc1ccc([C@@H]2[C@H](CO)N3CCCCN(C(=O)Nc4cc(F)ccc4F)C[C@@H]23)cc1,nt,?,i,i,i,i,i,98.0
COc1cccc(NC(=O)N(C)C[C@H]2Oc3ncc(C#Cc4ccc(F)cc4)cc3C(=O)N([C@H](C)CO)C[C@H]2C)c1,nt,i,i,i,nt,nt,nt,nt
COc1ccc(-c2ccc([C@H]3[C@@H](C#N)N(C(=O)C4CC4)[C@H]3CO)cc2)cc1,nt,105.0,i,i,i,i,i,i
C[C@@H]1CN([C@@H](C)CO)C(=O)c2c(c3ccccc3n2C)-c2ccccc2CO[C@@H]1CN(C)S(=O)(=O)c1cn(C)cn1,i,?,i,i,i,i,i,31
CCCC(O)c1c(O)cccc1C1(O)CC(=O)C/C1=C\C(O)CC(=O)O (stereo not given),i,nt,nt,nt,nt,nt,nt,nt
CCn1c(SCC(=O)Nc2c(Cl)cc(Cl)cc2Cl)nnc1-c1ccc(OC)cc1,i,nt,nt,nt,nt,nt,nt,nt
CCOC(=O)c1sc(NC(=S)Nc2cnccn2)c(C(=O)OCC)c1C,i,nt,nt,nt,nt,nt,nt,nt
